ChEMBL document CHEMBL3352141, “Carboline- and phenothiazine-derivated heterocycles as potent SIGMA-1 protein ligands” (Eur J Med Chem, 2015)

How the values were obtained:
[1] = biological target: Sigma non-opioid intracellular receptor 1 (Homo sapiens, UniProt Q99720); assay: Displacement of [3H](+)-pentazocine from human sigma 1 receptor in human Jurkat cell membranes incubated for 2 hrs by liquid scintillation counting
[2] = system: Jurkat; assay: Selectivity index, ratio of Ki for human sigma 2 receptor in human Jurkat cell membranes to Ki for human sigma 1 receptor in human Jurkat cell membranes; format: cell-based
Procedure, shortened: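 The ratio divides sigma-2 Ki by sigma-1 Ki, both measured on Jurkat membranes. Sigma-2 used 25 nM [3H]-DTG with (+)-pentazocine masking, 1 h at room temperature. Sigma-1 used 15 nM [3H](+)-pentazocine, 2 h at 37 °C. Both assays ran in 5 mM Tris/HCl, pH 7.4, with filtration and scintillation read-out.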

[3] = Displacement of [3H]-DTG from human sigma 2 receptor in human Jurkat cell membranes incubated for 1 hr by liquid scintillation counting
Procedure, shortened: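 Competition binding on Jurkat cell membranes (10–20 µg protein per tube) with 25 nM [3H]-DTG, plus (+)-pentazocine to saturate sigma-1 sites, across a range of test concentrations. Incubation was 1 h at room temperature in 5 mM Tris/HCl, pH 7.4. Bound ligand was separated by rapid GF/B filtration with ice-cold NaCl washes and counted by liquid scintillation. Nonspecific binding was measured under similar conditions.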

[4] = Selectivity index, ratio of IC50 for human SH-SY5Y cells to Ki for human sigma 1 receptor in human Jurkat cell membranes
[5] = Cytotoxicity against human SH-SY5Y cells after 72 hrs by MTT assay; format: cell-based
Procedure, shortened: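 SH-SY5Y neuroblastoma cells were grown in DMEM with 2 mM L-glutamine, streptomycin, 100 IU/mL penicillin, 1 mM non-essential amino acids and 10% heat-inactivated FBS at 37 °C under 5% CO2. Cells were seeded at 2000 per well and serum-starved 24 h, then exposed to a concentration series in <0.1% DMSO. Viability was read by colorimetric MTT. IC50 is the mean of 2–3 independent experiments.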

[6] = Displacement of [3H]-DTG from rat cerebral cortex membrane sigma 2 receptor incubated for 1 hr by liquid scintillation counting; format: tissue-based
[7] = system: Jurkat; assay: Selectivity index, ratio of Ki for sigma 2 receptor in rat cerebral cortex membranes to Ki for human sigma 1 receptor in human Jurkat cell membranes; format: cell-based

Sigma non-opioid intracellular receptor 1, sequence (Q99720 whole entry): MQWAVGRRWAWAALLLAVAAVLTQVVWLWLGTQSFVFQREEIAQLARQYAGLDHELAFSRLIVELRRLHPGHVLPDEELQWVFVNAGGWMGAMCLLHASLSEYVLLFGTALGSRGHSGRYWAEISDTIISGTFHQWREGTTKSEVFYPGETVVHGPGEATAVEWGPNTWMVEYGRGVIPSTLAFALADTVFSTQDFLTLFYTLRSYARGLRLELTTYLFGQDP

| Structure (SMILES) | Ki [1] [nM] | Ratio Ki [2] | Ki [3] [nM] | Selectivity Index [4] | IC50 [5] [µM] | Ki [6] [nM] | Ratio Ki [7] |
| --- | --- | --- | --- | --- | --- | --- | --- |
| CN(CCCN1CCc2oc3ccccc3c2C1)CCc1ccccc1 | 2.5 | 31 | 78 | 10160 | 25.4 | – | – |
| O=C1C2Cc3ccccc3CN2C(=O)N1CCCN1Cc2ccccc2C1 (stereo unspecified) | 5.3 | 103 | 416 | – | – | 416 | 78 |
| CN(CCCN1CCc2c([nH]c3ccccc23)C1c1ccccc1)CCc1ccccc1 (stereo unspecified) | 11 | 8 | 93 | 1073 | 11.8 | – | – |
| c1ccc2c(c1)CN(CCCN1CCc3oc4ccccc4c3C1)C2 | 11 | 0.9 | 9.9 | 7173 | 78.9 | – | – |
| CN(CCCN1c2ccccc2Sc2ccccc21)CCc1ccccc1 | 11 | 28 | 310 | 782 | 8.6 | – | – |
| CN(CCCN1CCc2[nH]c3ccccc3c2C1)Cc1ccccc1 | 18 | 7 | 130 | 939 | 16.9 | – | – |
| CN(CCCn1c(=O)oc2cc3c(cc21)C(c1ccccc1)CC3=O)Cc1ccccc1 (stereo unspecified) | 72 | 2.5 | 180 | >1389 | > 100 | – | – |
| CN(CCCN1c2ccccc2Oc2ccccc21)CCc1ccccc1 | 18 | 4 | 80 | 2606 | 46.9 | – | – |
| CN(CCCN1c2ccccc2Oc2ccccc21)Cc1ccccc1 | > 200 | < 1 | 180 | <350 | 71.9 | – | – |
| CN(CCCN1CCc2c([nH]c3ccccc23)C1c1ccccc1)Cc1ccccc1 (stereo unspecified) | 4.3 | 23 | 100 | 2163 | 9.3 | – | – |
| c1ccc(C2c3[nH]c4ccccc4c3CCN2CCCN2CCCC2)cc1 (stereo unspecified) | 36 | 9 | 310 | 1328 | 47.8 | – | – |
| CN(CCCN1CCc2oc3ccccc3c2C1)Cc1ccccc1 | 2 | < 5 | < 10 | 34450 | 68.9 | – | – |
| c1ccc2c3c([nH]c2c1)CN(CCCN1CCCC1)CC3 | > 200 | – | > 400 | <160 | 32.9 | – | – |
| CN(CCCn1c(=O)oc2cc3c(cc21)C(c1ccc(Cl)cc1)CC3=O)Cc1ccccc1 (stereo unspecified) | 160 | 0.3 | 50 | 31 | 5 | – | – |
| O=C(CCCN1CCC(O)(c2ccc(Cl)cc2)CC1)c1ccc(F)cc1 [HALOPERIDOL] | – | – | 175 | – | – | – | – |
| c1ccc2c(c1)CN(CCCN1CCc3c([nH]c4ccccc34)C1)C2 | 8 | 14 | 110 | 3112 | 24.9 | – | – |
| CN(CCCN1CCc2c([nH]c3ccccc23)C1)CCc1ccccc1 | 7.2 | 13 | 91 | 1611 | 11.6 | – | – |
| c1ccc2c(c1)CN(CCCN1c3ccccc3Sc3ccccc31)C2 | 12 | 8 | 94 | 6942 | 83.3 | – | – |
| c1ccc2c(c1)CN(CCCN1CCc3[nH]c4ccccc4c3C1)C2 | 72 | 2.5 | 180 | 694 | 50 | – | – |
| c1ccc(C2c3[nH]c4ccccc4c3CCN2CCCN2Cc3ccccc3C2)cc1 (stereo unspecified) | 8.4 | 13 | 110 | 2179 | 18.3 | – | – |
| CN(CCCN1C(=O)[C@H]2Cc3ccccc3CN2C1=O)Cc1ccccc1 | – | – | 764 | – | 19.5 | 764 | – |
| CN(CCCN1C(=O)[C@@H]2Cc3ccccc3CN2C1=O)Cc1ccccc1 | – | – | 496 | – | > 100 | 496 | – |
| c1ccc2c(c1)CN(CCCN1c3ccccc3Oc3ccccc31)C2 | > 200 | < 1 | 140 | <55 | 11 | – | – |
| CN(CCCN1c2ccccc2Sc2ccccc21)Cc1ccccc1 | 28 | 10 | 280 | 611 | 17.1 | – | – |
| CN(CCCN1CCc2[nH]c3ccccc3c2C1)CCc1ccccc1 | 11 | 18 | 200 | 3018 | 33.2 | – | – |
| CN(CCCN1CCc2c([nH]c3ccccc23)C1)Cc1ccccc1 | 6.2 | 2.4 | 15 | 3177 | 19.7 | – | – |
